Test results reported in ChEMBL document CHEMBL4312035, “Preliminary SAR and biological evaluation of potent HIV-1 protease inhibitors with pyrimidine bases as novel P2 ligands to enhance activity against DRV-resistant HIV-1 variants” (Eur J Med Chem, 2020).

Experiments:
[1] = test system: Human immunodeficiency virus 1; assay: Antiviral activity against VSV-G pseudotyped HIV1 transfected in human 293T cells co-transfected with NL4-3 HIV1 supernatant infected in human SupT1 cells treated with compound for 48 hrs assessed as inhibition of viral infection at 10 uM after 48 hrs by luciferase assay (reference value: 0 %); assay type: functional; conditions: Human immunodeficiency virus 1, 48 h
[2] = test system: Human immunodeficiency virus 1; assay: Antiviral activity against VSV-G pseudotyped HIV1 transfected in human 293T cells co-transfected with NL4-3 HIV1 supernatant infected in human SupT1 cells treated with compound for 48 hrs assessed as inhibition of viral infection at 100 nM after 48 hrs by luciferase assay (reference value: 0 %); assay type: functional; conditions: Human immunodeficiency virus 1, 48 h
Protease = Protease (Human immunodeficiency virus 1, UniProt Q9YQ12); assay: Inhibition of HIV1 protease expressed in Escherichia coli using Arg-Glu (EDANS)-Ser-Gln-Asn-Tyr-Pro-Ile-Val-Gln-Lys(DABCYL)-Arg as substrate preincubated for 20 to 30 mins followed by substrate addition and measured for 10 mins by FRET assay
Protease, sequence (Q9YQ12 whole entry): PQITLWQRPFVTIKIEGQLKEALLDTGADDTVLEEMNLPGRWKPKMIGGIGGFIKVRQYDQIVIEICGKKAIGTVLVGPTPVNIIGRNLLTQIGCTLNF
Method in brief: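 Recombinant HIV-1 protease, purified from E. coli. Buffer: 0.1 M sodium acetate, 1 M NaCl, 1 mM EDTA, 1 mM DTT, 2% DMSO, 1 mg/mL BSA, pH 4.7. Inhibitor dissolved in DMSO. Excitation 340 nm, emission 490 nm, recorded about 10 min. Run in triplicate; IC50 as mean ± 1 SD from three independent experiments.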

[3] = Cytotoxicity against human 293T cells measured after 24 hrs by CCK8 assay; assay type: cell-based; conditions: HEK-293T cells
Method in brief: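 293T cells plated at 20 000 per well and cultured 24 h before drug addition; exposure 24 h, then CCK-8 added and absorbance read at 450 nm after 2 h at room temperature. Run in triplicate; mean ± 1 SD from three independent experiments.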

[4] = test system: Human immunodeficiency virus 1; assay: Antiviral activity against wild-type HIV1 NL4-3 infected in human SupT1 cells infected with […] after 48 hrs by luciferase reporter assay; assay type: functional, organism-based; conditions: Human immunodeficiency virus 1, NL4-3, 48 h
[5] = test system: Human immunodeficiency virus 1; assay: Ratio of EC50 for antiviral activity against darunavir-resistant HIV1 NL4-3 infected in human SupT1 cells infected with supernatants from virus-infected human TZM-bl cells to EC50 for antiviral activity against wild-type HIV1 NL4-3 infected in human SupT1 cells infected with supernatants from virus-infected human TZM-bl cells; assay type: functional
[6] = test system: Human immunodeficiency virus 1; assay: Antiviral activity against darunavir-resistant HIV1 NL4-3 infected in human […] after 48 hrs by luciferase reporter assay; assay type: functional, organism-based; conditions: Human immunodeficiency virus 1, NL4-3, 48 h

SMILES | inhibition at 10 µM [1] | inhibition at 0.1 µM [2] | IC50 (Protease) | CC50 at 24 h [3] | EC50 [4] | Ratio EC50 [5] | EC50 [6]
COc1ccc(S(=O)(=O)N(CC(C)C)C[C@@H](O)[C@H](Cc2ccccc2)NC(=O)Cn2ccc(=O)[nH]c2=O)cc1 | 81% | 68% | 2.53 nM | > 100000 nM | 270 nM | 2.19 | 590 nM
CC(C)CN(C[C@@H](O)[C@H](Cc1ccccc1)NC(=O)Cn1cc(F)c(N)nc1=O)S(=O)(=O)c1ccc([N+](=O)[O-])cc1 | – | – | 482 nM | > 100000 nM | – | – | –
COc1ccc(S(=O)(=O)N(CC(C)C)C[C@@H](O)[C@H](Cc2ccccc2)NC(=O)Cn2cc(F)c(N)nc2=O)cc1 | – | – | 36 nM | > 100000 nM | – | – | –
Cc1cn(CC(=O)N[C@@H](Cc2ccccc2)[C@H](O)CN(CC(C)C)S(=O)(=O)c2ccc(N)cc2)c(=O)nc1N | – | – | 375 nM | > 100000 nM | – | – | –
COc1ccc(S(=O)(=O)N(CC(C)C)C[C@@H](O)[C@H](Cc2ccccc2)NC(=O)Cn2cc(C)c(=O)[nH]c2=O)cc1 | 72.7% | – | 2.78 nM | > 100000 nM | 2500 nM | 1.15 | 2870 nM
COc1ccc(S(=O)(=O)N(CC(C)C)C[C@@H](O)[C@H](Cc2ccccc2)NC(=O)Cn2cc(C)c(N)nc2=O)cc1 | – | – | 147 nM | > 100000 nM | – | – | –
CC(C)CN(C[C@@H](O)[C@H](Cc1ccccc1)NC(=O)Cn1cc(CO)c(=O)[nH]c1=O)S(=O)(=O)c1ccc(N)cc1 | – | – | 241 nM | > 100000 nM | – | – | –
CC(C)CN(C[C@@H](O)[C@H](Cc1ccccc1)NC(=O)Cn1ccc(=O)[nH]c1=O)S(=O)(=O)c1ccc([N+](=O)[O-])cc1 | 51% | – | 20.1 nM | > 100000 nM | – | – | –
Cc1cn(CC(=O)N[C@@H](Cc2ccccc2)[C@H](O)CN(CC(C)C)S(=O)(=O)c2ccc([N+](=O)[O-])cc2)c(=O)nc1N | – | – | 1190 nM | > 100000 nM | – | – | –
COc1ccc(S(=O)(=O)N(CC(C)C)C[C@@H](O)[C@H](Cc2ccccc2)NC(=O)Cn2cc(F)c(=O)[nH]c2=O)cc1 | 83.2% | 51% | 1.95 nM | > 100000 nM | 1070 nM | 2.52 | 2700 nM
CC(C)CN(C[C@@H](O)[C@H](Cc1ccccc1)NC(=O)Cn1ccc(N)nc1=O)S(=O)(=O)c1ccc(N)cc1 | – | – | 153 nM | > 100000 nM | – | – | –
CC(C)CN(C[C@@H](O)[C@H](Cc1ccccc1)NC(=O)Cn1cccnc1=O)S(=O)(=O)c1ccc(N)cc1 | – | – | 126 nM | > 100000 nM | – | – | –
CC(C)CN(C[C@@H](O)[C@H](Cc1ccccc1)NC(=O)Cn1cc(F)c(=O)[nH]c1=O)S(=O)(=O)c1ccc([N+](=O)[O-])cc1 | 32.8% | – | 27.6 nM | 32400 nM | – | – | –
CC(C)CN(C[C@@H](O)[C@H](Cc1ccccc1)NC(=O)Cn1cc(F)c(=O)[nH]c1=O)S(=O)(=O)c1ccc(N)cc1 | 63% | – | 16.3 nM | 8800 nM | – | – | –
CC(C)CN(C[C@@H](O)[C@H](Cc1ccccc1)NC(=O)Cn1cccnc1=O)S(=O)(=O)c1ccc([N+](=O)[O-])cc1 | – | – | 245 nM | > 100000 nM | – | – | –
Cc1cn(CC(=O)N[C@@H](Cc2ccccc2)[C@H](O)CN(CC(C)C)S(=O)(=O)c2ccc([N+](=O)[O-])cc2)c(=O)[nH]c1=O | – | – | 44.3 nM | > 100000 nM | – | – | –
CC(C)CN(C[C@@H](O)[C@H](Cc1ccccc1)NC(=O)Cn1ccc(N)nc1=O)S(=O)(=O)c1ccc([N+](=O)[O-])cc1 | – | – | 411 nM | > 100000 nM | – | – | –
CC(C)CN(C[C@@H](O)[C@H](Cc1ccccc1)NC(=O)Cn1cc(F)c(N)nc1=O)S(=O)(=O)c1ccc(N)cc1 | – | – | 105 nM | > 100000 nM | – | – | –
CC(C)CN(C[C@@H](O)[C@H](Cc1ccccc1)NC(=O)Cn1ccc(=O)[nH]c1=O)S(=O)(=O)c1ccc(N)cc1 | 48.4% | – | 20.1 nM | > 100000 nM | – | – | –
CC(C)CN(C[C@@H](O)[C@H](Cc1ccccc1)NC(=O)O[C@H]1CO[C@H]2OCC[C@H]21)S(=O)(=O)c1ccc(N)cc1 | 83.2% | – | – | > 100000 nM | 6 nM | – | 100 nM
CC(C)CN(C[C@@H](O)[C@H](Cc1ccccc1)NC(=O)Cn1cc(CO)c(=O)[nH]c1=O)S(=O)(=O)c1ccc([N+](=O)[O-])cc1 | – | – | 405 nM | > 100000 nM | – | – | –
Cc1cn(CC(=O)N[C@@H](Cc2ccccc2)[C@H](O)CN(CC(C)C)S(=O)(=O)c2ccc(N)cc2)c(=O)[nH]c1=O | 54% | – | 19.7 nM | > 100000 nM | – | – | –
COc1ccc(S(=O)(=O)N(CC(C)C)C[C@@H](O)[C@H](Cc2ccccc2)NC(=O)Cn2cccnc2=O)cc1 | 50.3% | – | 10.3 nM | > 100000 nM | – | – | –
COc1ccc(S(=O)(=O)N(CC(C)C)C[C@@H](O)[C@H](Cc2ccccc2)NC(=O)Cn2cc(CO)c(=O)[nH]c2=O)cc1 | 59.8% | – | 9.07 nM | > 100000 nM | – | – | –
Cc1ccnc2c1NC(=O)c1cccnc1N2C1CC1 [NEVIRAPINE] | – | 76 to 77% | – | – | – | – | –
COc1ccc(S(=O)(=O)N(CC(C)C)C[C@@H](O)[C@H](Cc2ccccc2)NC(=O)Cn2ccc(N)nc2=O)cc1 | 33.2% | – | 9.04 nM | > 100000 nM | – | – | –
